Source: PubChem BioAssay
ANO1 activ: activators or potentiators of mouse TMEM16A chloride channel; Q8BHY3; HEK293 TMEM16A/YFP-H148Q/I152L, iodide quench fluorescence; hits give low values; B-score at 10 µM; 0.3% of 340,000 active; AID 623877;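 active means fluorescence-ratio B-score plate-corrected deviation score at least 3 library SD below zero, with starting fluorescence score within 5 deviations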;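 further: channel opened by trigger with iodide after compound preincubation; score built on the fluorescence ratio of max minus min over baseline; more negative score means more quench and so TMEM16A activation or potentiation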
ANO1 block: blocks the mouse calcium-activated chloride channel TMEM16A; normalized B-score (activity score, 25-100; higher = stronger inhibition) at 10 µM; Q8BHY3; AID 588511; HEK293 TMEM16A/YFP iodide influx fluorescence, ionomycin; 1.2% of 310,000 active;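 active means ratio plate-corrected score three or more library SD toward inhibition, starting fluorescence score within five deviations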;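 further: score derived from kinetic fluorescence span divided by baseline fluorescence per well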
CHT PAM: human CHT allosteric activation | CHT-expressing cells, membrane potential dye, choline EC20; hits give high values; LV-AA mutant CHT in HEK293 cells | B-score at 10 µM | 0.49% of 310,000 active;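 active means initial fluorescence not abnormally high and integrated response B-score, plate-corrected, over 3 SD above library mean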
CHT inh: inhibitors of human choline transporter CHT | B-score at 10 µM | CHT-expressing cells, membrane potential dye, choline response; hits give low values | AID 488975 | Q9GZV3 | 0.86% of 310,000 active;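 active means B-score over 3 SD under the library average, and starting fluorescence ratio not unusually high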;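 further: choline stimulus applied at its EC90 after an EC20 pre-addition; B-score computed on integrated fluorescence ratio after choline addition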
IMP-1 inh: inhibitors of Pseudomonas aeruginosa IMP-1 metallo-beta-lactamase | inhibition, % at 5.6 µM | AID 1556 | 0.45% of 290,000 active | purified IMP-1, nitrocefin hydrolysis, epi-absorbance fluorescence;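 active means inhibition above the mean plus 3 SD of all compounds in the same screening run, cut at about 4.5% in these data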;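 further: 0% = IMP-1 with DMSO and 100% = DMSO wells lacking enzyme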
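system = purified recombinant IMP-1 beta-lactamase | amount = 0.2 nM IMP-1, as dispensed | medium = HEPES buffer pH 7.1 with ZnSO4 and Brij 35 | times = 25 °C, 15 min preincubation, 25 min reaction | detection = plate fluorescence quenching by hydrolysis product, ex 480/em 530 nm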
VIM-2 inh: inhibitors of Pseudomonas aeruginosa VIM-2 metallo-beta-lactamase | AID 1527 | purified VIM-2, nitrocefin hydrolysis, epi-absorbance fluorescence | 0.89% of 290,000 active | inhibition, % at 5.6 µM;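 active means inhibition above the mean of all tested compounds plus 3 SD, cutoff set per screening run, cut at about 7.5% in these data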;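 further: red hydrolysis product quenches plate fluorescence so inhibitors raise well fluorescence; 0% = enzyme with DMSO and 100% = DMSO without enzyme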
TMEM16A reconf: reconfirmed blocker of mouse TMEM16A calcium-activated chloride channel. shares compounds with ANO1 block. HEK293 TMEM16A/YFP-H148Q, iodide quench fluorescence; ionomycin added to raise cell calcium. inhibition, % at 10 µM. 39% of 2,300 active. AID 652189;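 active means mean duplicate percent inhibition, scaled so buffer wells are 0 and the reference blocker 100, over three buffer SD above buffer mean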
TMEM16A Ca cntr: calcium mobilization counter-screen hit for TMEM16A inhibitor series; shares compounds with ANO1 block; TMEM16A/YFP HEK293, Fluo4 calcium mobilization; calcium response (% of ionomycin), % at 10 µM; 2% of 2,300 active;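 active means duplicate-averaged calcium signal over 20% of the ionomycin maximum, relative to buffer baseline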;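 further: each well's signal is peak minus trough fluorescence divided by its pre-addition baseline; 0% = buffer wells and 100% = ionomycin wells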
Parental YFP cnt: parental YFP-HEK293 iodide quench counter-screen activity | 2,300 tested, under 10 active | ionomycin | shares compounds with ANO1 block | YFP ratio F(max-min)/F0 at 10 µM;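 active means yellow fluorescent protein signal ratio exceeding the buffer control mean by over 5 SD of those controls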;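 further: ratio is mean of duplicate wells from kinetic YFP trace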
ClC-1 rat inh: blocks the rat ClC-1 voltage-dependent chloride channel; shares compounds with ANO1 block; CHO ClC-1-YFP, iodide influx fluorescence quench; iodide control reads 0, buffer control 100; ratio percent, % at 10 µM; 2,300 tested, under 10 active; AID 652236;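 active means duplicate-mean ratio percent above the mean of iodide-only control wells, which defines zero, plus 5 of their SD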;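 further: higher percent means stronger block of ClC-1 iodide influx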
Target sequence (P35524 whole entry, looked up): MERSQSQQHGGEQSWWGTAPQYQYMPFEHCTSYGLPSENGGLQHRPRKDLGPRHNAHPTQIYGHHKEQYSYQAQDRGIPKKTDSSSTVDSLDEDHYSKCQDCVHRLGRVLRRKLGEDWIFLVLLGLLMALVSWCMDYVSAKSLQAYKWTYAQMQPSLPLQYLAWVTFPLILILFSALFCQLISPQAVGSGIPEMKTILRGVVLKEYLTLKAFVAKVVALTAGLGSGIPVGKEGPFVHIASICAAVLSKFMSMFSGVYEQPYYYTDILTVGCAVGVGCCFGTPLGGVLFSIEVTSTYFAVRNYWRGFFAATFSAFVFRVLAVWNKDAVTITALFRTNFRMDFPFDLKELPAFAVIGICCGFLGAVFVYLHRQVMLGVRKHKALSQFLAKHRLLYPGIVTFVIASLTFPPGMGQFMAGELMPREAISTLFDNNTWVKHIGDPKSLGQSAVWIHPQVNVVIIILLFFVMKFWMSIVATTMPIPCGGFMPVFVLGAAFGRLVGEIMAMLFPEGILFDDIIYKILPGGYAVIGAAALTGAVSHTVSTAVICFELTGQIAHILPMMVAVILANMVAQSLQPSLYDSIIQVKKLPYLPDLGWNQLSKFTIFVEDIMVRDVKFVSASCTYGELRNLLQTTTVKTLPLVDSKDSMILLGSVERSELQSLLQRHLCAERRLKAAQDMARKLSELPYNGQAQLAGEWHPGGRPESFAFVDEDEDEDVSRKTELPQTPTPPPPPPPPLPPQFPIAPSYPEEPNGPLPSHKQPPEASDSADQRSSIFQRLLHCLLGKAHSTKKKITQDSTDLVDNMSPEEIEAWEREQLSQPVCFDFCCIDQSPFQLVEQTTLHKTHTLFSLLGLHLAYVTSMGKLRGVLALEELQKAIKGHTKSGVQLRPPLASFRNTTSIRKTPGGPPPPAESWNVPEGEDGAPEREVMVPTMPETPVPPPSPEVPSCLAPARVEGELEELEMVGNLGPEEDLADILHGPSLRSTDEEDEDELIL
* marks the source's active call; other numbers are inactive results; i = inactive; / = no result shown. Compounds with a hit are over-represented: about 3.4% of the library has one in this group of screens.

SMILES	ANO1 activ	ANO1 block	CHT PAM	CHT inh	IMP-1 inh	VIM-2 inh	TMEM16A reconf	TMEM16A Ca cntr	Parental YFP cnt	ClC-1 rat inh
CCc1cc(=O)oc2cc(OCC(=O)NC3CC(C)(C)NC(C)(C)C3)ccc12	i	i	i	i	-2.6	4.5	/	/	/	/
Cc1ccccc1OCC(=O)N(Cc1ccc(N(C)C)cc1)C1CCS(=O)(=O)C1 (configuration not stated)	i	100*	i	i	-2.3	0.7	i	i	-1.04	-10.0
Cc1cccc(NC(=O)c2cc(S(=O)(=O)N(C)c3ccc(F)cc3)ccc2Cl)n1	i	i	i	i	/	/	/	/	/	/
CC1CCC(NC(=O)CCN2C(=O)C3CC=CCC3C2=O)CC1 (configuration not stated)	i	/	/	/	/	/	/	/	/	/
Cc1ccc(NC(=O)CSc2ncnc3ccccc23)cc1S(=O)(=O)N1CCCCCC1	i	25*	i	i	-2.5	-4.7	27.0%*	i	-1.17	-16.0
CC(C)c1nc(SCC(=O)Nc2nccs2)c2ccccc2n1	i	i	i	i	-2.0	-1.5	/	/	/	/
O=C(OCc1ccccc1Cl)c1ccccc1C(=O)c1ccccc1	i	100*	i	i	-1.0	-0.5	i	i	-0.915	-17.5
O=C(O)CCCN1C(=O)/C(=C\c2ccccc2OCc2ccccc2)SC1=S	i	25*	i	-7.68*	1.0	-4.3	i	i	-1.21	-34.5
Cc1cc(N2CCN(S(=O)(=O)c3ccc(Cl)c(Cl)c3)CC2)c2ccccc2n1	i	100*	i	i	-2.6	-3.8	i	i	-0.844	-13.5
CCn1cc(C(=O)NCCCN2CC(C)CC(C)C2)c(=O)c2cc(S(=O)(=O)N(C)C)ccc21 (configuration not stated)	i	i	i	i	-2.1	-0.4	/	/	/	/
O=C(Nc1ccc(F)cc1)c1ccccc1NS(=O)(=O)N1CCCC1	i	25*	i	i	-3.1	-2.7	27.5%*	i	-1.19	-6.0
COc1ccc(S(=O)(=O)Nc2ccccc2C(F)(F)F)cc1	i	100*	i	i	-2.6	1.0	i	i	-1.17	-9.0
CCc1cccc(OCC(=O)Nc2ccc(C)c(S(=O)(=O)N3CCCCCC3)c2)c1	i	100*	i	i	/	/	i	i	-1.15	-4.5
O=C(COc1c(Cl)cccc1Cl)Nc1ccccc1N1CCCC1	i	25*	i	i	-3.2	-1.6	i	i	-1.29	-15.5
O=C(NCC(c1ccco1)N1CCc2ccccc21)c1c(F)cccc1F (configuration not stated)	i	i	i	i	/	/	/	/	/	/
CCN(CC)S(=O)(=O)c1ccc(NC(=O)c2ccc(CN3CCOCC3)cc2)cc1	i	100*	i	i	0.0	-0.3	29.5%*	i	-1.1	-7.5
Cn1c(C2=C(O)CN(Cc3ccccc3)C2=N)nc2ccccc21	i	i	i	i	-3.0	-3.7	/	/	/	/
Cc1cccc(OCCCCc2c(C)n[nH]c2C)c1C	i	100*	i	i	-3.5	-3.3	i	i	-1.06	-16.0
CC(=O)c1cn(CC(=O)Nc2ccc(C)cc2C)c2ccccc12	i	25*	i	i	-1.3	-2.9	19.5%*	i	-1	-9.0
N#Cc1c(NC(=O)CSc2nnnn2C2CCCCC2)sc2c1CCCC2	i	25*	i	i	1.4	1.7	i	i	-1.15	-8.5
O=C1c2ccccc2C(=O)c2c1ccc(C(=O)N1CCCCC1)c2NCCO	i	i	i	i	-2.8	-1.2	/	/	/	/
COc1ccc(C(C(=O)NC2CCCCC2)N(C(=O)c2cccs2)c2ccc3c(c2)OCO3)cc1 (configuration not stated)	i	i	i	i	-2.4	0.6	/	/	/	/
NC(=O)c1ccc(-n2nnnc2SCC(=O)Nc2ccccc2F)cc1	i	i	i	i	-1.6	-1.2	/	/	/	/
O=C(O)C1CCC(N2C(=O)c3cccc([N+](=O)[O-])c3C2=O)CC1 (configuration not stated)	i	i	i	i	-4.6	-2.0	/	/	/	/
COC(=O)c1ccc(Cn2nnc3ccccc3c2=O)o1	i	i	i	i	1.6	3.0	/	/	/	/
SMILES	ANO1 activ	ANO1 block	CHT PAM	CHT inh	IMP-1 inh	VIM-2 inh	TMEM16A reconf	TMEM16A Ca cntr	Parental YFP cnt	ClC-1 rat inh
Cc1cc(NC(=O)CSC2=NS(=O)(=O)c3cc(F)ccc3N2)no1	i	i	i	i	/	/	/	/	/	/
CC(C)CN1CCN(Cc2cccn2-c2ccccn2)CC1CCO (configuration not stated)	i	i	i	i	-2.2	-1.9	/	/	/	/
CC1CCC(NC(=O)c2nn(C)c3c2CSc2ccccc2-3)CC1 (configuration not stated)	i	i	i	i	-3.1	-1.3	/	/	/	/
Cc1cc(OCC(=O)NCC2CCC(C(=O)O)CC2)c2c(C)c(C)c(=O)oc2c1 (configuration not stated)	i	i	i	i	-3.3	-0.1	/	/	/	/
Cn1c(CNC(=O)CCNC(=O)c2ccc(F)c(F)c2)cc(=O)n(C)c1=O	i	i	i	i	-1.9	-1.4	/	/	/	/
Cc1ccc2c(c1)[nH]c1c(N3CCN(Cc4ccccc4)CC3)ncnc12	i	25*	i	i	-2.7	-2.1	25.0%*	i	-1.01	-23.5
Cc1ccc(NC(=O)CNc2ccc(Cl)c(Cl)c2)cc1S(=O)(=O)N(C)C	i	100*	i	i	-3.1	-1.9	28.5%*	i	-0.955	-4.5
CC(C)(C)C1CCC(C(=O)Nc2ccc(N3CCOCC3)cc2N2CCOCC2)CC1 (configuration not stated)	i	/	/	/	/	/	/	/	/	/
COc1cc(O)cc2c1[C@@H]1Oc3c(ccc(O)c3CC=C(C)C)[C@@H]1CO2	i	25*	i	i	/	/	29.5%*	i	-0.96	-9.5
CC(C)Cc1nc(N2CCN(C(=O)c3ccco3)CC2)c(C#N)c2c1CCC2	i	25*	i	i	-2.7	-2.1	i	i	-1.28	-16.0
COc1ccc(CCNC(=S)N2CCC(Cc3ccccc3)CC2)cc1OC	i	100*	i	i	-2.3	-2.5	i	i	-1.01	-13.5
